Source: ChEMBL document CHEMBL5674880 (PLoS One, 2018)
Blank lines part the entries; values can stand above or below the compound they belong to.

Assays:
Assay type in all cases: functional, cell-based
[1] = tested on: A 172; experiment: Antiproliferative activity against human A-172 cells after 10 days; conditions: A 172, 240 h
In short: (§1)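 Tested as part of a 240-line cancer cell panel (Eurofins Oncopanel); all lines were mycoplasma-negative and STR-verified. Cells were exposed to a compound concentration series in 2D culture for 10 days. The highest concentration was 10 μM or 25 μM, depending on the inhibitor. Antiproliferative IC50 was derived from the mean of three biological replicates.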

[2] = tested on: A498; experiment: Antiproliferative activity against human A498 cells after 10 days; conditions: A498, 240 h; in short: as §1
[3] = Antiproliferative activity against human A7 cells after 10 days; conditions: A7, 240 h; in short: as §1
[4] = tested on: ASPC1; experiment: Antiproliferative activity against human ASPC1 cells after 10 days; conditions: ASPC1, 240 h; in short: as §1
[5] = Antiproliferative activity against human BM-1604 cells after 10 days; conditions: BM-1604, 240 h; in short: as §1
[6] = tested on: BXPC-3; experiment: Antiproliferative activity against human BXPC-3 cells after 10 days; conditions: BXPC-3, 240 h; in short: as §1
[7] = Antiproliferative activity against human C32TG cells after 10 days; conditions: 240 h; in short: as §1
[8] = tested on: Caov-3 cell line; experiment: Antiproliferative activity against human Caov-3 cells after 10 days; conditions: Caov-3, 240 h
In short: (§2)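 10-day 2D proliferation screen of a broad cancer cell panel (about 240 lines, Eurofins Oncopanel). All lines were mycoplasma negative and STR verified. Compounds were dosed up to a top concentration of 10 μM or 25 μM, depending on the inhibitor. Anti-proliferative IC50 values are the average of three biological replicates.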

[9] = tested on: ChaGo-K-1; experiment: Antiproliferative activity against human ChaGo-K-1 cells after 10 days; conditions: ChaGo-K-1, 240 h; in short: as §2
[10] = tested on: COLO 201; experiment: Antiproliferative activity against human COLO201 cells after 10 days; conditions: COLO 201, 240 h; in short: as §2
[11] = tested on: COLO 320DM; experiment: Antiproliferative activity against human COLO 320DM cells after 10 days; conditions: 240 h; in short: as §1
[12] = tested on: D283 Med; experiment: Antiproliferative activity against human D283 Med cells after 10 days; conditions: 240 h; in short: as §2
[13] = tested on: Daudi; experiment: Antiproliferative activity against human Daudi cells after 10 days; conditions: 240 h; in short: as §2
[14] = tested on: DMS-273; experiment: Antiproliferative activity against human DMS-273 cells after 10 days; conditions: DMS-273, 240 h; in short: as §2
[15] = tested on: DMS-53; experiment: Antiproliferative activity against human DMS-53 cells after 10 days; conditions: DMS-53, 240 h; in short: as §2
[16] = tested on: DU-145; experiment: Antiproliferative activity against human DU-145 cells after 10 days; conditions: DU-145, 240 h; in short: as §2
[17] = tested on: ES-2; experiment: Antiproliferative activity against human ES2 cells after 10 days; conditions: ES-2, 240 h; in short: as §2
[18] = tested on: G-401; experiment: Antiproliferative activity against human G-401 cells after 10 days; conditions: G-401, 240 h; in short: as §2
[19] = tested on: HPAF-II; experiment: Antiproliferative activity against human HPAF-II cells after 10 days; conditions: 240 h; in short: as §2
[20] = tested on: Hs 294T; experiment: Antiproliferative activity against human Hs 294T cells after 10 days; conditions: 240 h; in short: as §2
[21] = tested on: HT-3; experiment: Antiproliferative activity against human HT-3 cells after 10 days; conditions: HT-3, 240 h; in short: as §2
[22] = tested on: JAR; experiment: Antiproliferative activity against human JAR cells after 10 days; conditions: 240 h
In short: (§3)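 Broad cancer cell line panel (Eurofins Oncopanel, about 240 lines; mycoplasma negative, STR verified) grown in 2D culture and exposed to compound in a 10-day proliferation assay. The top concentration was 10 μM for the SMYD2 inhibitor series and 25 μM for the SMYD3 inhibitor. The proliferative IC50 is taken from concentration-response data, each value the mean of three biological replicates.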

[23] = tested on: K562; experiment: Antiproliferative activity against human K562 cells after 10 days; conditions: K562, 240 h; in short: as §3
[24] = tested on: KATO III stomach cancer cell line; experiment: Antiproliferative activity against human KATO III cells after 10 days; conditions: 240 h; in short: as §3
[25] = tested on: LS-1034; experiment: Antiproliferative activity against human LS1034 cells after 10 days; conditions: LS-1034, 240 h; in short: as §3
[26] = tested on: MDA-MB-231; experiment: Antiproliferative activity against human MDA-MB-231 cells after 10 days; conditions: MDA-MB-231, 240 h; in short: as §3
[27] = tested on: MeWo; experiment: Antiproliferative activity against human MeWo cells after 10 days; conditions: 240 h; in short: as §3
[28] = tested on: MOLT-3; experiment: Antiproliferative activity against human MOLT-3 cells after 10 days; conditions: MOLT-3, 240 h; in short: as §3
[29] = Antiproliferative activity against human MT-3 cells after 10 days; conditions: MT-3, 240 h; in short: as §3
[30] = tested on: OE33; experiment: Antiproliferative activity against human OE33 cells after 10 days; conditions: OE33, 240 h; in short: as §3
[31] = tested on: OVCAR-3; experiment: Antiproliferative activity against human OVCAR-3 cells after 10 days; conditions: OVCAR-3, 240 h; in short: as §3
[32] = Antiproliferative activity against human RKOAS451 cells after 10 days; conditions: RKOAS451, 240 h; in short: as §3
[33] = Antiproliferative activity against human RKOE6 cells after 10 days; conditions: RKOE6, 240 h
In short: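 Tested in the Eurofins Oncopanel of about 240 cancer cell lines, all mycoplasma-negative and STR-verified. Cells were exposed to compound for 10 days in 2D culture, and a proliferative IC50 was derived from the concentration series. The highest concentration tested was 10 μM in the SMYD2 inhibitor screen and 25 μM in the SMYD3 inhibitor screen. Values are means of three biological replicates.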

[34] = tested on: RL95-2; experiment: Antiproliferative activity against human RL95-2 cells after 10 days; conditions: RL95-2, 240 h
[35] = tested on: RPMI-7951; experiment: Antiproliferative activity against human RPMI-7951 cells after 10 days; conditions: RPMI-7951, 240 h
[36] = tested on: SK-MEL3; experiment: Antiproliferative activity against human SK-MEL3 cells after 10 days; conditions: SK-MEL3, 240 h
[37] = tested on: SK-N-DZ; experiment: Antiproliferative activity against human SK-N-DZ cells after 10 days; conditions: 240 h
[38] = Antiproliferative activity against human SKO-007 cells after 10 days; conditions: SKO-007, 240 h
[39] = tested on: SK-UT-1; experiment: Antiproliferative activity against human SK-UT-1 cells after 10 days; conditions: SK-UT-1, 240 h
[40] = tested on: SNU1; experiment: Antiproliferative activity against human SNU1 cells after 10 days; conditions: SNU1, 240 h
[41] = tested on: SW480; experiment: Antiproliferative activity against human SW480 cells after 10 days; conditions: SW480, 240 h
[42] = tested on: SW684; experiment: Antiproliferative activity against human SW684 cells after 10 days; conditions: SW684, 240 h
[43] = tested on: SW948; experiment: Antiproliferative activity against human SW948 cells after 10 days; conditions: SW948, 240 h
[44] = tested on: SW982; experiment: Antiproliferative activity against human SW982 cells after 10 days; conditions: SW982, 240 h
[45] = Antiproliferative activity against human TE 381.T cells after 10 days; conditions: 240 h
[46] = tested on: Y79; experiment: Antiproliferative activity against human Y79 cells after 10 days; conditions: Y79, 240 h
[47] = tested on: YAPC; experiment: Antiproliferative activity against human YAPC cells after 10 days; conditions: 240 h

- IC50 [4]: 3010 nM
- IC50 [6]: 2870 nM
- IC50 [10]: 1060 nM
- IC50 [11]: 2110 nM
- IC50 [13]: 857 nM
- IC50 [16]: 4130 nM
- IC50 [23]: 3210 nM
- IC50 [24]: 1390 nM
- IC50 [26]: 1070 nM
- IC50 [28]: 1360 nM
- IC50 [31]: 3950 nM
- IC50 [36]: 1390 nM
- IC50 [37]: 3760 nM
- IC50 [39]: 1410 nM
- IC50 [40]: 1190 nM
- IC50 [41]: 2150 nM
- IC50 [42]: 5750 nM
- IC50 [43]: 3910 nM
- IC50 [44]: 5790 nM
Compound: Cc1cn(CCN2CCN(c3ccccc3-c3cc(C#N)cc(C(=O)NCCCN4CCCC4)c3)CC2)c2ccccc12
- IC50 [1]: 1960 nM
- IC50 [2]: 2010 nM
- IC50 [3]: 2540 nM
- IC50 [5]: 4820 nM
- IC50 [7]: 2360 nM
- IC50 [8]: 2600 nM
- IC50 [9]: 1230 nM
- IC50 [12]: 2510 nM
- IC50 [14]: 987 nM
- IC50 [15]: 3170 nM
- IC50 [17]: 1320 nM
- IC50 [18]: 905 nM
- IC50 [19]: 1600 nM
- IC50 [20]: 2480 nM
- IC50 [21]: 3270 nM
- IC50 [22]: 2880 nM
- IC50 [25]: 2900 nM
- IC50 [27]: 1980 nM
- IC50 [29]: 1240 nM
- IC50 [30]: 2000 nM
- IC50 [32]: 1110 nM
- IC50 [33]: 1070 nM
- IC50 [34]: 1290 nM
- IC50 [35]: 2050 nM
- IC50 [38]: 855 nM
- IC50 [45]: 1990 nM
- IC50 [46]: 3530 nM
- IC50 [47]: 2870 nM

- IC50 [4]: > 10000 nM
- IC50 [6]: > 10000 nM
- IC50 [10]: > 10000 nM
- IC50 [11]: > 10000 nM
- IC50 [13]: > 10000 nM
- IC50 [16]: > 10000 nM
- IC50 [23]: > 10000 nM
- IC50 [24]: > 10000 nM
- IC50 [26]: > 10000 nM
- IC50 [28]: > 10000 nM
- IC50 [31]: > 10000 nM
- IC50 [36]: > 10000 nM
- IC50 [37]: > 10000 nM
- IC50 [39]: > 10000 nM
- IC50 [40]: > 10000 nM
- IC50 [41]: > 10000 nM
- IC50 [42]: > 10000 nM
- IC50 [43]: > 10000 nM
- IC50 [44]: > 10000 nM
Compound: O=C(NC1CN(Cc2cnn(Cc3ccccc3)c2)C1)c1cn(C2CC2)nn1
- IC50 [1]: > 10000 nM
- IC50 [2]: > 10000 nM
- IC50 [3]: > 10000 nM
- IC50 [5]: > 10000 nM
- IC50 [7]: > 10000 nM
- IC50 [8]: > 10000 nM
- IC50 [9]: > 10000 nM
- IC50 [12]: > 10000 nM
- IC50 [14]: > 10000 nM
- IC50 [15]: > 10000 nM
- IC50 [17]: > 10000 nM
- IC50 [18]: > 10000 nM
- IC50 [19]: > 10000 nM
- IC50 [20]: > 10000 nM
- IC50 [21]: > 10000 nM
- IC50 [22]: > 10000 nM
- IC50 [25]: > 10000 nM
- IC50 [27]: > 10000 nM
- IC50 [29]: > 10000 nM
- IC50 [30]: > 10000 nM
- IC50 [32]: > 10000 nM
- IC50 [33]: > 10000 nM
- IC50 [34]: > 10000 nM
- IC50 [35]: > 10000 nM
- IC50 [38]: 168 nM
- IC50 [45]: > 10000 nM
- IC50 [46]: > 10000 nM
- IC50 [47]: > 10000 nM
